Experimental data from ChEMBL document CHEMBL2150923, “Synthesis and biological evaluation of 2,3-diarylimidazo[1,2-a]pyridines as antileishmanial agents” (Eur J Med Chem, 2012).
The source made the active and inactive calls. No cut-off for these calls is given here.

Assays:
[1] = Inhibition of Leishmania major recombinant His-tagged CK1.2 using RRKHAAIGpSAYSITA as substrate and [32gammaP]ATP after 30 mins by scintillation counting
Summary of the method: (§1)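 Kinase reactions at 30 °C for 30 min with 15 µM [γ-33P]ATP and 25 µM CKS peptide, in buffer A (Mops pH 7.2, EGTA, MgCl2, DTT, vanadate). Porcine-brain CK1δ/ε was run in three-fold diluted buffer A. LmCK1.2 was His-tagged, expressed in E. coli and cobalt-purified. Reactions were spotted on P81 paper, washed in 1% phosphoric acid, and counted by scintillation. After blank subtraction, activity is expressed as % of the uninhibited maximum, with DMSO controls.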

[2] = tested on: Leishmania major; test: Antileishmanial activity against promastigote form of Leishmania major MHOM/IL/81/BNI after 96 hrs by resazurin-based spectrofluorimetric method; assay type: functional, organism-based
Summary of the method: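 Promastigotes were maintained in Schneider's medium + 13% heat-inactivated FBS at 26 °C. They were seeded at 10^6/mL and exposed to compound for 96 h at 26 °C; DMSO was at most 1% final. Resazurin was added 4 h before reading, with fluorescence at ex 550/em 590 nm. IC50 values are means of at least three determinations.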

[3] = tested on: Leishmania major; test: Antileishmanial activity against amastigote form of Leishmania major MHOM/IL/81/BNI infected in Balb/c mouse peritoneal macrophages assessed as inhibition of intracellular amastigote burden at 10 uM […] by May-Grunwald-Geimsa staining; assay type: functional
Summary of the method: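 Peritoneal macrophages from Balb/c mice at 1.5×10^5 cells/mL in RPMI 1640 + 15% FBS on glass slides, allowed to attach for 24 h (37 °C, 5% CO2). They were then infected with stationary-phase promastigotes (1.5×10^5/mL) for 24 h, washed, and exposed to 10 µM compound. Medium plus drug was renewed at 48 h. After 2 more days, cells were methanol-fixed, Giemsa-stained, and amastigotes counted per 100 macrophages in duplicate wells.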

[4] = Methanol-buffer partition coefficient, log D of the compound by RP-HPLC analysis at pH 7.5; assay type: physicochemical
Summary of the method: (§2)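 Log D was determined by RP-HPLC on a C18 column with methanol and aqueous buffer: 0.01 M acetic acid for pH 4.5, and 0.01 M ammonium acetate for […]. Dead time was taken from thiourea. Extrapolated log kw was calibrated against 30 OECD reference substances, and log D read by interpolation for each pH.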

[5] = tested on: HeLa; test: Cytotoxicity against human HeLa cells after 96 hrs by resazurin-based spectrofluorimetric method; assay type: cell-based
Summary of the method: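 HeLa cells in RPMI 1640 + 10% serum were seeded at 10^5/mL and incubated 24 h at 37 °C, 5% CO2. Compound dilutions were then added in duplicate, with DMSO at most 1% final. After 96 h, resazurin was added; after a further 3 h at 37 °C, fluorescence was read at ex 550/em 590 nm.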

[6] = Inhibition of pig brain CK1delta/epsilon using RRKHAAIGpSAYSITA as substrate and [32gammaP]ATP after 30 mins by scintillation counting; parameters: species or system Sus scrofa; summary of the method: as §1
[7] = Selectivity index, ratio of IC50 for human HeLa cells to IC50 for promastigote form of Leishmania major MHOM/IL/81/BNI; assay type: toxicity, cell-based; conditions: read-out: Ratio IC50
[8] = Methanol-buffer partition coefficient, log D of the compound by RP-HPLC analysis at pH 4.5; assay type: physicochemical; summary of the method: as §2
[9] = tested on: Leishmania major; test: Inhibition of Leishmania major PKC
[10] = tested on: Leishmania major; test: Antileishmanial activity against amastigote form of Leishmania major MHOM/IL/81/BNI infected in Balb/c mouse peritoneal macrophages assessed as inhibition of intracellular amastigote burden at 1 uM after 48 hrs by May-Grunwald-Geimsa staining; assay type: functional

IC50 [1] [µM]	chromatographic logD [4]	IC50 [6] [µM]	chromatographic logD [8]	inhibition [9]	Structure (SMILES)	IC50 [2] [µM]	inhibition at 10 µM [3] [%]	IC50 [5] [µM]	selectivity ratio [7]	inhibition at 1 µM [10] [%]
> 10	4.35	> 10	3.29	–	O=[N+]([O-])c1ccc(-c2c(-c3ccccc3)nc3ccccn23)cc1	4.9	68	27	5.51	–
> 10	4.65	> 10	4.2	inactive	O=[N+]([O-])c1ccc(-c2nc3ccccn3c2-c2ccccc2)cc1	30	84	554	18.5	–
> 10	4.59	> 10	2.04	–	COc1ccc(-c2nc3ccccn3c2-c2ccccc2)cc1	26.6	85	48	1.8	–
–	–	–	–	–	NC(=O)c1ccc(-c2c(-c3ccccc3)nc3ccccn23)cc1	27	–	27	1	–
–	–	–	–	–	O=[N+]([O-])c1cccc(-c2c(-c3ccc(F)cc3)nc3ccccn23)c1	> 100	–	–	–	–
–	–	–	–	–	Fc1ccccc1-c1nc2ccccn2c1-c1ccccc1	39	–	18	0.46	–
> 10	5.9	> 10	4.04	inactive	CC(C)(C)C(=O)Oc1ccc(-c2c(-c3ccccc3)nc3ccccn23)cc1	7	95	38	5.43	–
–	–	–	–	–	N#Cc1ccc(-c2c(-c3ccccc3)nc3ccccn23)cc1	> 100	–	–	–	–
> 10	5.88	> 10	4.53	–	Clc1cc(Cl)cc(-c2c(-c3ccccc3)nc3ccccn23)c1	7.7	79	18	2.34	–
–	–	–	–	–	N=C(N)c1ccc(OCCCCCOc2ccc(C(=N)N)cc2)cc1 [PENTAMIDINE]	4.8	99	15	3.13	–
–	–	–	–	–	Fc1ccc(-c2nc3ccccn3c2-c2ccccc2)cc1	23	–	72	3.13	–
> 10	5.46	> 10	4.26	inactive	CCOC(=O)c1ccc(-c2nc3ccccn3c2-c2ccccc2)cc1	40	86	346	8.65	–
–	–	–	–	–	Nc1ccc(-c2c(-c3ccccc3)nc3ccccn23)cc1	43	–	28.1	0.65	–
–	–	–	–	–	Clc1cc(Cl)cc(-c2nc3ccccn3c2-c2cccnc2)c1	31.4	–	28	0.89	–
0.3	2.87	0.25	2.03	–	c1ccc(-c2nc3ccccn3c2-c2ccncc2)cc1	6.5	32	25	3.85	–
–	–	–	–	–	Oc1ccc(-c2c(-c3ccccc3)nc3ccccn23)cc1	40	–	16	0.4	–

IC50 [1] [µM]	chromatographic logD [4]	IC50 [6] [µM]	chromatographic logD [8]	inhibition [9]	Structure (SMILES)	IC50 [2] [µM]	inhibition at 10 µM [3] [%]	IC50 [5] [µM]	selectivity ratio [7]	inhibition at 1 µM [10] [%]
> 10	5.25	> 10	3.91	–	Clc1cccc(-c2nc3ccccn3c2-c2ccccc2)c1	4.4	94	5	1.14	–
–	–	–	–	–	O=C(O)c1ccc(-c2c(-c3ccccc3)nc3ccccn23)cc1	> 100	–	–	–	–
> 10	4.5	> 10	2.15	–	c1ccc(-c2nc3ccccn3c2-c2ccccc2)cc1	22.5	84	31	1.38	–
–	–	–	–	–	c1ccc(-c2nc3ccccn3c2-c2cccnc2)cc1	22.5	–	4	0.18	–
–	–	–	–	–	COc1ccccc1-c1nc2ccccn2c1-c1ccccc1	18.2	–	24	1.32	–
–	–	–	–	–	Fc1ccc(-c2nc3ccccn3c2-c2cccnc2)cc1	38.3	–	87	2.27	–
–	–	–	–	–	Fc1ccccc1-c1nc2ccccn2c1-c1cccnc1	34.8	–	29	0.83	–
–	–	–	–	–	CC(=O)Oc1ccc(-c2c(-c3ccccc3)nc3ccccn23)cc1	16	–	40	2.5	–
–	–	–	–	–	c1ccc(-c2nc3ccccn3c2-c2ccsc2)cc1	14.3	–	35	2.45	–
4	5.19	7.1	3.59	–	CCOC(=O)c1ccc(-c2c(-c3ccccc3)nc3ccccn23)cc1	5.2	18	5	0.96	–
> 10	5.13	> 10	2.61	–	Cc1ccc(-c2c(-c3ccccc3)nc3ccccn23)cc1	4	96	4	1	–
1.2	4.58	0.63	2.31	–	COc1ccc(-c2c(-c3ccccc3)nc3ccccn23)cc1	7.2	71	14	1.92	–
–	–	–	–	–	c1ccc(-c2nc3ccccn3c2-c2cncnc2)cc1	> 100	–	–	–	–
–	–	–	–	–	COc1ccc(-c2nc3ccccn3c2-c2cccc([N+](=O)[O-])c2)cc1	14	–	30	2.14	–
> 10	6.1	> 10	5.58	inactive	Clc1cc(Cl)cc(-c2nc3ccccn3c2-c2ccccc2)c1	39	–	67	1.71	71
